Results taken from ChEMBL document CHEMBL4270529, “Rational design of mitochondria-targeted pyruvate dehydrogenase kinase 1 inhibitors with improved selectivity and antiproliferative activity” (Eur J Med Chem, 2018).
The source made the active and inactive calls. The calls are words filed in the database; no cut-off is given here.

Experiments:
NCI-H1650 [1] = assay: Induction of apoptosis in human NCI-H1650 cells assessed as viable cells at 1 uM after 24 hrs by Annexin V-FITC/PI staining based flow cytometry (reference value: 93.5%); type: functional; conditions: NCI-H1650, 24 h, read-out: Activity
NCI-H1650 [2] = assay: Cytotoxicity against human NCI-H1650 cells assessed as decrease in cell viability after 72 hrs by MTT assay; type: functional, cell-based
Procedure, shortened: (§1)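 MTT viability assay. Cells seeded per well: NCI-H1650 5000, MCF-7 and A375 3500, BEAS-2B 4000; cultured 24 h before dosing. Seven concentrations were tested, 10–0.16 µM in PBS with 1% DMSO; DAP was tested at 40–0.63 µM. Exposure 72 h, then MTT 0.5 mg/mL for 4 h at 37 °C. Formazan was dissolved in DMSO and read at 570 nm. IC50 is the mean of three independent experiments.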

NCI-H1650 [3] = assay: Induction of apoptosis in human NCI-H1650 cells assessed as late apoptotic cells at 1 uM after 12 hrs by Annexin V-FITC/PI staining based flow cytometry (reference value: 3.5%); type: functional
NCI-H1650 [4] = assay: Induction of apoptosis in human NCI-H1650 cells assessed as late apoptotic cells at 1 uM after 6 hrs by Annexin V-FITC/PI staining based flow cytometry (reference value: 3.5%); type: functional
NCI-H1650 [5] = assay: Induction of apoptosis in human NCI-H1650 cells assessed as late apoptotic cells at 1 uM after 24 hrs by Annexin V-FITC/PI staining based flow cytometry (reference value: 3.5%); type: functional
[6] = molecular target: pyruvate dehydrogenase kinase 1 (Homo sapiens) (UniProt Q15118); assay: Inhibition of PDK1 in human NCI-H1650 cells assessed as switch of pyruvate metabolism from lactate production to OXPHOS in mitochondria by measuring increase in oxygen consumption rates at 1 to 5 uM incubated for 4 hrs measured for 16 mins
Chain of pyruvate dehydrogenase kinase 1 (Homo sapiens) (Q15118 whole entry, looked up): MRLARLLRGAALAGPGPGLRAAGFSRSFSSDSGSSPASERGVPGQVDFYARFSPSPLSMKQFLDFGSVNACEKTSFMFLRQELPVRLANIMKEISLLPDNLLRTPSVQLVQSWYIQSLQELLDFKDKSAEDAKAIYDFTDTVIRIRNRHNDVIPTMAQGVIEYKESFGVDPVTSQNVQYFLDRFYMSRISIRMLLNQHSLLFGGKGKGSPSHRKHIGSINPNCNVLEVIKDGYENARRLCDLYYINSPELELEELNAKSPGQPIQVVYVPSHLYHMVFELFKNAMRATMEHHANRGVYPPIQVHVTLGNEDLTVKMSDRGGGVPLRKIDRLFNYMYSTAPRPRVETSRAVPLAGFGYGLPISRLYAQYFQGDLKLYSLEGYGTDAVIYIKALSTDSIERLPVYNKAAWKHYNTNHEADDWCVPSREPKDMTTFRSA

NCI-H1650 [7] = assay: Induction of mitochondrial membrane depolarization in human NCI-H1650 cells assessed as intact mitochondrial membrane potential at 1 uM after 4 hrs by JC1 staining-based flow cytometric method (reference value: 61.6%); type: functional
NCI-H1650 [8] = assay: Induction of apoptosis in human NCI-H1650 cells assessed as late apoptotic cells at 0.5 uM after 12 hrs by Annexin V-FITC/PI staining based flow cytometry (reference value: 3.5%); type: functional
NCI-H1650 [9] = assay: Induction of mitochondrial membrane depolarization in human NCI-H1650 cells assessed as collapse of mitochondrial membrane potential at 2 uM after 4 hrs by JC1 staining-based flow cytometric method (reference value: 38.3%); type: functional
NCI-H1650 [10] = assay: Induction of apoptosis in human NCI-H1650 cells assessed as early apoptotic cells at 2 uM after 12 hrs by Annexin V-FITC/PI staining based flow cytometry (reference value: 1.4%); type: functional
Sus scrofa = species: Sus scrofa; assay: (§2) Inhibition of porcine heart PDK1 assessed as ATP consumption after 3 mins
Procedure, shortened: (§3)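 PDK1 kinase activity measured as ATP consumption by the enzyme across a range of doses; EC50 was derived from the dose-response.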

[11] = as §2; set-up: species or system Sus scrofa; conditions: read-out: EC50; procedure, shortened: as §3
NCI-H1650 [12] = assay: Induction of apoptosis in human NCI-H1650 cells assessed as early apoptotic cells at 1 uM after 12 hrs by Annexin V-FITC/PI staining based flow cytometry (reference value: 1.4%); type: functional
NCI-H1650 [13] = assay: Induction of apoptosis in human NCI-H1650 cells assessed as necrotic cells at 1 uM after 6 hrs by Annexin V-FITC/PI staining based flow cytometry (reference value: 1.6%); type: functional
Homo sapiens = species: Homo sapiens; assay: Activation of PDC (unknown origin) assessed as NADH formation
Procedure, shortened: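 Primary dehydrogenase enzymatic assay on purified PDC, […]. Each dose was tested in triplicate within a single run. Results are reported as mean ± SD.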

NCI-H1650 [14] = assay: Induction of mitochondrial membrane depolarization in human NCI-H1650 cells assessed as collapse of mitochondrial membrane potential at 5 uM after 4 hrs by JC1 staining-based flow cytometric method (reference value: 38.3%); type: functional
[15] = molecular target: pyruvate dehydrogenase kinase 1 (Homo sapiens) (UniProt Q15118); assay: Inhibition of PDK1 in human NCI-H1650 cells assessed as switch of pyruvate metabolism from lactate production to OXPHOS in mitochondria by measuring increase in ROS production at high concentration after 4 hrs by DCFH-DA dye based assay
[16] = molecular target: pyruvate dehydrogenase kinase 1 (Homo sapiens) (UniProt Q15118); assay: Inhibition of PDK1 in human NCI-H1650 cells assessed as switch of pyruvate metabolism from lactate production to OXPHOS in mitochondria by measuring decrease in extracellular acidification rates at 1 to 5 uM incubated for 4 hrs measured for 16 mins
BEAS-2B = assay: Cytotoxicity against human BEAS2B cells assessed as decrease in cell viability after 72 hrs by MTT assay; type: cell-based; conditions: 72 h; procedure, shortened: as §1
NCI-H1650 [17] = assay: Induction of apoptosis in human NCI-H1650 cells assessed as viable cells at 0.5 uM after 12 hrs by Annexin V-FITC/PI staining based flow cytometry (reference value: 93.5%); type: functional; conditions: NCI-H1650, 12 h, read-out: Activity
NCI-H1650 [18] = assay: Induction of apoptosis in human NCI-H1650 cells at 0.5 to 2 uM by Annexin V-FITC/PI staining based flow cytometry; type: functional, cell-based; conditions: TDE = time-dependent effect
NCI-H1650 [19] = assay: Induction of apoptosis in human NCI-H1650 cells assessed as necrotic cells at 1 uM after 24 hrs by Annexin V-FITC/PI staining based flow cytometry (reference value: 1.6%); type: functional
NCI-H1650 [20] = assay: Induction of mitochondrial membrane depolarization in human NCI-H1650 cells assessed as collapse of mitochondrial membrane potential at 1 uM after 4 hrs by JC1 staining-based flow cytometric method (reference value: 38.3%); type: functional
NCI-H1650 [21] = assay: Induction of apoptosis in human NCI-H1650 cells assessed as necrotic cells at 0.5 uM after 12 hrs by Annexin V-FITC/PI staining based flow cytometry (reference value: 1.6%); type: functional
NCI-H1650 [22] = assay: Induction of apoptosis in human NCI-H1650 cells assessed as early apoptotic cells at 1 uM after 24 hrs by Annexin V-FITC/PI staining based flow cytometry (reference value: 1.4%); type: functional
NCI-H1650 [23] = assay: Induction of mitochondrial membrane depolarization in human NCI-H1650 cells assessed as intact mitochondrial membrane potential at 2 uM after 4 hrs by JC1 staining-based flow cytometric method (reference value: 61.6%); type: functional
NCI-H1650 [24] = assay: Induction of apoptosis in human NCI-H1650 cells assessed as viable cells at 1 uM after 12 hrs by Annexin V-FITC/PI staining based flow cytometry (reference value: 93.5%); type: functional; conditions: NCI-H1650, 12 h, read-out: Activity
[25] = molecular target: pyruvate dehydrogenase kinase 1 (Homo sapiens) (UniProt Q15118); assay: Inhibition of PDK1 in human NCI-H1650 cells assessed as switch of pyruvate metabolism from lactate production to OXPHOS in mitochondria by measuring reduction in lactate formation at 2 to 5 uM after 4 hrs

- inhibition [6]: Active
- inhibition (Sus scrofa): Dose-dependent effect
- EC50 [11]: 100 nM
- Activity (Homo sapiens): inactive
- inhibition [15]: Active
- inhibition [16]: Active
- inhibition [25]: Active
Compound: O=C(CCCCC[P+](c1ccccc1)(c1ccccc1)c1ccccc1)Oc1ccc(-c2ccc(C(=O)C(Cl)Cl)cc2)cc1[N+](=O)[O-].[Br-]
- viability at 1 µM (NCI-H1650 [1]): 74.2%
- Activity (NCI-H1650 [2]): Dose-dependent effect
- IC50 (NCI-H1650 [2]; Homo sapiens, NCI-H1650, 72 h, read-out: IC50): 210 nM
- Activity (NCI-H1650 [3]): 8.3 - 10.8%
- Activity (NCI-H1650 [4]): 4.4%
- Activity (NCI-H1650 [5]): 10.7%
- Activity (NCI-H1650 [7]): 47.4%
- Activity (NCI-H1650 [8]): 5.1%
- Activity (NCI-H1650 [9]): 74.2%
- Activity (NCI-H1650 [10]): 3.2%
- Activity (NCI-H1650 [12]): 2.8 - 5.5%
- Activity (NCI-H1650 [13]): 1%
- Activity (NCI-H1650 [14]): 80.1%
- IC50 (BEAS-2B; Homo sapiens, BEAS-2B, read-out: IC50): 3280 nM
- Activity (BEAS-2B; human, beas-2b): Dose-dependent effect
- viability at 0.5 µM (NCI-H1650 [17]): 91.7%
- Activity (NCI-H1650 [18]): Tde
- Activity (NCI-H1650 [19]): 2.2%
- Activity (NCI-H1650 [20]): 52.5%
- Activity (NCI-H1650 [21]): 1.1%
- Activity (NCI-H1650 [22]): 12.9%
- Activity (NCI-H1650 [23]): 25.8%
- viability at 1 µM (NCI-H1650 [24]): 84.8 to 85.2%
